The text below walks through data of ChEMBL document CHEMBL1125380, “Synthesis, cardiac electrophysiology, and beta-blocking activity of novel arylpiperazines with potential as class II/III antiarrhythmic agents” (J Med Chem, 1992).

Experiment [1] concerns the target Beta-2 adrenergic receptor (Canis lupus familiaris, UniProt P54833). The class given is cell membranes.
The species named for experiment [2] is Canis familiaris. Nature of the experiment: Compound was evaluated for Mean arterial pressure in dog. Format: functional, Canis lupus familiaris, Artery. In short, it runs like this:
(§1)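 Pentobarbital-anesthetized mongrel dogs (n = 4) received a 10 mg/kg iv dose over 5 min. Haemodynamic parameters were recorded 15 min after dosing, as change from pre-dose.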

The species entered for experiment [3] is Canis familiaris. Nature of the experiment: Peak range of change in left ventricular pressure in dog. Format: functional, Canis lupus familiaris, Heart left ventricle. A digest of the protocol: as §1
The species named for experiment [4] is Canis familiaris. Put plainly: Compound was evaluated for change in Heart rate in dog. The class given is functional, Canis lupus familiaris. In short, it runs like this: as §1
For experiment [5], the species on record is Canis familiaris. Put plainly: Compound was evaluated for Cardiac output in dog. Format: functional, Canis lupus familiaris. A digest of the protocol:
as §1

The species named for experiment [6] is Canis familiaris. Put plainly: Number of active animals / number of tested animals in programmed electrical stimulation model (PES). The class given is functional, Canis lupus familiaris. A digest of the protocol: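 Conscious dogs studied by programmed electrical stimulation 3-8 days after occlusion/reperfusion infarction. Two control SVT/VF inductions were made first, with VF ended by DC countershock and SVT by burst pacing. Reinduction was tried after iv compound; an animal counted as protected if SVT/VF could not be induced.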

Experiment [7] deals with Canis familiaris. Put plainly: number of effected animals / number of tested animals at 3 mg/kg in a halothane / epinephrine model. Format: functional, Canis lupus familiaris. In short, it runs like this:
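Halothane-anesthetized dogs received compound as a 10-min iv infusion at 3 mg/kg. Thirty minutes later, epinephrine was infused at 1.5 µg/kg per min for 15 min. Protection meant no SVT/VF during the whole epinephrine infusion; reported as protected/tested.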

For experiment [8], the species on record is Canis familiaris. Nature of the experiment: Compound was evaluated for Total peripheral resistance in dog. The class given is functional, Canis lupus familiaris. In short, it runs like this:
as §1

For experiment [9], the species on record is Canis familiaris. Nature of the experiment: Concentration necessary to prolong APD at 95% repolarization by 20% from control. Format: functional, Canis lupus familiaris. In short, it runs like this:
(§2)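 Concentration giving a 20% prolongation of action potential duration at 95% repolarization versus control, with Vmax monitored as a class I index. Values are the log mean of n experiments with range; concentrations went up to 30 µM.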

For experiment [10], the species on record is Canis familiaris. Nature of the experiment: Concentration necessary to prolong APD at 95% repolarization by 20% from control; Not Reached at 30 uM. The class given is functional. The conditions noted are these: Canis lupus familiaris. A digest of the protocol: as §2

One may read the IC50 as the point on the concentration scale where inhibition reaches its midpoint. The low end stands for inhibition by little substance, the high end for a need for much substance.

Active and inactive are the calls of the source. No cut-off for these calls is given here.

Chain of Beta-2 adrenergic receptor (P54833 whole entry): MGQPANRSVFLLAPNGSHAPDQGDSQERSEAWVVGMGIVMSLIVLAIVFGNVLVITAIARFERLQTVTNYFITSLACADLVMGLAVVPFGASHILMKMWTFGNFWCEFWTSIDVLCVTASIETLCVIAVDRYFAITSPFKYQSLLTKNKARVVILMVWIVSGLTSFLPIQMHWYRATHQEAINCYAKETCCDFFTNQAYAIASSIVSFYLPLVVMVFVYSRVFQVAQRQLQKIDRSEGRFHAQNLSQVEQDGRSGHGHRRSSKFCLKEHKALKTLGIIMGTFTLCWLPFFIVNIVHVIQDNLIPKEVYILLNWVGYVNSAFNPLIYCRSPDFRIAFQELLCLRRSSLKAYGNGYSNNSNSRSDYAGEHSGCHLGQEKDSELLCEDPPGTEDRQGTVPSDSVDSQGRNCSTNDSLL

For `c1ccc(N2CCNCC2)cc1` [PHENYLPIPERAZINE], the IC50 in experiment [1] is greater than 100 µM.

In [2], `CS(=O)(=O)Nc1ccc(C(=O)NCC2CN(c3ccccc3)CCN2)cc1` (configuration not stated) registered an MAP of 5. The same compound displayed an LV in experiment [3] of 3. This compound had an HR in experiment [4] of 38. In [5], this compound showed a Cardiac output of -14. This compound also gave a concentration for half-maximal inhibition (IC50) in experiment [1] of 3.4 µM. In experiment [6], the No. active is 6. This compound displayed a No. effective in [7] of 5. This compound gave a TPR in [8] of 22. Besides, in experiment [9], the “C20 APD95” value was found to be 0.8 µM.

On to `Clc1cccc(N2CCNCC2)c1` [CHLOROPHENYLPIPERAZINE], for which the IC50 in experiment [1] was 18 µM.

For the compound `Clc1ccc(N2CCNCC2)cc1`, in experiment [1], inhibition was half-maximal at 70 µM (IC50).

In the case of `CS(=O)(=O)Nc1ccc(NCC2CN(c3ccccc3)CCN2)cc1` (configuration not stated), the IC50 in [1] is 1 µM. Besides, the “C20 APD95” value in experiment [9] is 2 µM.

The compound `CS(=O)(=O)Nc1ccc(NCC2CNCCN2c2ccccc2)cc1` (configuration not stated) displayed an IC50 in experiment [1] of 42 µM. Besides, the “C20 APD95” value in experiment [9] amounted to 9.2 µM.

Consider `Clc1ccccc1N1CCNCC1`, for which the IC50 in [1] turned out to be 16 µM.

Compound `COc1ccccc1N1CCNC(CNC(=O)c2ccc(NS(C)(=O)=O)cc2)C1` (configuration not stated) had an IC50 in experiment [1] of 0.63 µM. Besides, the “C20 APD95” value in [9] was 18 µM.

As for `CN(c1ccc(C(=O)NCC2CN(c3ccccc3)CCN2)cc1)S(C)(=O)=O` (configuration not stated), in experiment [10], the “C20 APD95” value was “inactive”. In experiment [1], half-maximal inhibition (IC50) required 4.3 µM.

`CS(=O)(=O)Nc1ccc(C(=O)NCC2CNCCN2c2ccccc2)cc1` (configuration not stated): in [1], the IC50 worked out at 31 µM. Further, the “C20 APD95” value in experiment [9] was found to be 3.2 µM.

The compound `CS(=O)(=O)Nc1ccc(C(=O)NCC2CN(c3cccc(Cl)c3)CCN2)cc1` (configuration not stated) came in with an IC50 in [1] of 3.8 µM. Also, the “C20 APD95” value in [9] amounted to 0.8 µM.

Turning to `CS(=O)(=O)Nc1ccc(CNCC2CN(c3ccccc3)CCN2)cc1` (configuration not stated), inhibition in experiment [1] was half-maximal at 4.6 µM (IC50). Further, the “C20 APD95” value in experiment [9] was 0.4 µM.

Turning to `O=C(NCC1CN(c2ccccc2)CCN1)c1ccccc1` (configuration not stated), the “C20 APD95” value in experiment [10] is “inactive”. This compound also returned an IC50 in experiment [1] of 6.2 µM.

`Cc1cccc(N2CCNCC2)c1`: the IC50 in experiment [1] was 40 µM.

`O=C(NCC1CN(c2ccccc2)CCN1)c1ccc(-n2ccnc2)cc1` (configuration not stated) displayed an IC50 in experiment [1] of 4.3 µM. Moreover, the “C20 APD95” value in experiment [9] stood at 0.9 µM.

In [1], `COc1cccc(N2CCNC(CNC(=O)c3ccc(NS(C)(=O)=O)cc3)C2)c1` (configuration not stated) displayed an IC50 of 3.5 µM. Moreover, the “C20 APD95” value in [9] turned out to be 2.5 µM.

In [1], `COc1ccc(N2CCNCC2)cc1` registered an IC50 greater than 100 µM.

Consider `CS(=O)(=O)Nc1ccc(NC(=O)C2CN(c3ccccc3)CCN2)cc1` (configuration not stated), for which the IC50 in experiment [1] was greater than 100 µM. In experiment [9], the “C20 APD95” value amounted to 21 µM.

For `CS(=O)(=O)Nc1ccc(OCC2CN(c3ccccc3)CCN2)cc1` (configuration not stated), in experiment [1], the IC50 amounted to 4.5 µM. The “C20 APD95” value in experiment [9] is 1 µM.

In turn, `COc1cccc(N2CCNCC2)c1` displayed an IC50 in [1] of 29 µM.

Compound `Cc1ccc(N2CCNCC2)cc1` displayed an IC50 in [1] greater than 100 µM.

For the compound `COc1ccccc1N1CCNCC1`, the IC50 in [1] was determined as 34 µM.

Take `CC(C)NCC(O)c1ccc(NS(C)(=O)=O)cc1` (configuration not stated) [SOTALOL]: the MAP in [2] was -26. Also, in [3], the LV was -33. The compound also yielded an HR in experiment [4] of -39. In experiment [5], this compound had a Cardiac output of -44. The No. active in experiment [6] is 7. In experiment [7], this compound yielded a No. effective of 6. Also, in [8], the TPR came to 41. Further, the “C20 APD95” value in [9] was determined as 18 µM.

As for `CC(=O)c1ccc(N2CCNCC2)cc1`, the IC50 in experiment [1] was greater than 100 µM.

Regarding `Cc1ccccc1N1CCNCC1`, in [1], the IC50 came to 29 µM.
